In ChEMBL document CHEMBL4393719, “Tetrahydro-3-benzazepines with fluorinated side chains as NMDA and σ1 receptor antagonists: Synthesis, receptor affinity, selectivity and antiallodynic activity” (Eur J Med Chem, 2019):
pKi: −log10 of the molar value.

Tests used:
Sus scrofa [1] = species: Sus scrofa; details: at 1 µM
Homo sapiens = species: Homo sapiens; test: Displacement of [3H] ifenprodil from GluN2B/GluN1a (unknown origin) expressed in mouse L(tk-) cell membranes at 10^-10 to 10^-5 mol/L incubated for 120 mins by scintillation counting method relative to control
Outline: (§1)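 Membranes from mouse L(tk-) cells co-transfected with dexamethasone-inducible GluN1a/GluN2B (1:5), induced 24 h with 4 μM dexamethasone plus 4 μM ketamine.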

[2] = molecular target: Sigma non-opioid intracellular receptor 1 (Cavia porcellus) (UniProt Q60492); test: Displacement of [3H]-(+)-pentazocine from sigma1 receptor in guinea pig brain cortex membranes at 10^-10 to 10^-5 mol/L incubated for 120 mins by scintillation counting method relative to control; type: cell membranes
[3] = molecular target: Sigma intracellular receptor 2 (Rattus norvegicus) (UniProt Q5U3Y7); test: Displacement of [3H]-di-o-tolylguanidine from sigma2 receptor in rat liver membranes at 10^-10 to 10^-5 mol/L incubated for 120 mins by scintillation counting method relative to control; type: cell membranes
Sus scrofa [4] = species: Sus scrofa; test: Displacement of [3H]-(+)-MK-801 from NMDA PCP binding site in pig brain cortex membrane at 10 uM incubated for 180 mins by scintillation counting method relative to control; type: cell membranes
[5] = Displacement of [3H] ifenprodil from GluN2B/GluN1a (unknown origin) expressed in mouse L(tk-) cell membranes incubated for 120 mins by scintillation counting method; design: species or system Homo sapiens
Outline: as §1

Chain of Sigma intracellular receptor 2 (Rattus norvegicus) (Q5U3Y7 whole entry): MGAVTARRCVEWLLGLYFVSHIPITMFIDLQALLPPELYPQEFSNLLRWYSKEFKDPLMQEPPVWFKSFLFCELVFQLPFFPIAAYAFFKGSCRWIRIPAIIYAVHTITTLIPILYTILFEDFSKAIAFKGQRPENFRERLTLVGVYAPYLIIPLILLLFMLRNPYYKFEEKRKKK
Chain of Sigma non-opioid intracellular receptor 1 (Cavia porcellus) (Q60492 whole entry): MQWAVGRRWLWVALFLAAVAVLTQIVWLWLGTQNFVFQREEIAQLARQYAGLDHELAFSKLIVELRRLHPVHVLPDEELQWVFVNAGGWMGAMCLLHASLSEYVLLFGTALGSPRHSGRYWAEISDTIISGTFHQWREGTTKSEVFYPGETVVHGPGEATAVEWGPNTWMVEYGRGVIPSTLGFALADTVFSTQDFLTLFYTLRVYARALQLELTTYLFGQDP

| inhibition (Sus scrofa [1]) [%] | inhibition [2] [%] | inhibition [3] [%] | inhibition (Sus scrofa [4]) [%] | Compound | inhibition (Homo sapiens) [%] | pKi [5] |
| --- | --- | --- | --- | --- | --- | --- |
| 0 | 0 | 0 |  | COc1ccc2c(c1)CCN1CC2OC1C(F)CCc1ccccc1 (stereo unspecified) | 8 |  |
|  |  |  | 22 | COc1ccc2c(c1)CCN(CCCCc1ccccc1)CC2O (stereo unspecified) |  | 6.15 |
